{
  "source": "ChEMBL document CHEMBL1132958",
  "about": "“Design of monocyclic (1-3) and dicyclic (1-3/4-10) gonadotropin releasing hormone (GnRH) antagonists” (J Med Chem, 2000)",
  "key": {"Rattus norvegicus [1]": {"tested_on": "Rattus norvegicus", "assay": "Evaluated for number of rats ovulating in an in vivo anti-ovulatory assay at dose(1000 microg); 7/8", "type": "functional, organism-based"}, "Rattus norvegicus [2]": {"tested_on": "Rattus norvegicus", "assay": "Evaluated for number of rats ovulating in an in vivo anti-ovulatory assay at dose (500 microg); 4/8", "type": "functional, organism-based"}, "Rattus norvegicus [3]": {"tested_on": "Rattus norvegicus", "assay": "Evaluated for number of rats ovulating in an in vivo anti-ovulatory assay at dose (250 microg); 5/9", "type": "functional, organism-based"}, "Rattus norvegicus [4]": {"tested_on": "Rattus norvegicus", "assay": "Evaluated for number of rats ovulating in an in vivo anti-ovulatory assay at dose(25 microg); 3/4", "type": "functional, organism-based"}, "Rattus norvegicus [5]": {"tested_on": "Rattus norvegicus", "assay": "Evaluated for number of rats ovulating in an in vivo anti-ovulatory assay at dose(50 microg); 0/6", "type": "functional, organism-based"}, "Rattus norvegicus [6]": {"tested_on": "Rattus norvegicus", "assay": "Evaluated for number of rats ovulating in an in vivo anti-ovulatory assay at dose (500 microg); 7/8", "type": "functional, organism-based"}, "Rattus norvegicus [7]": {"tested_on": "Rattus norvegicus", "assay": "Evaluated for number of rats ovulating in an in vivo anti-ovulatory assay at dose (25 microg); 0/6", "type": "functional, organism-based"}, "Rattus norvegicus [8]": {"tested_on": "Rattus norvegicus", "assay": "Evaluated for number of rats ovulating in an in vivo anti-ovulatory assay at dose (10 microg); 10/10", "type": "functional, organism-based"}, "Rattus norvegicus [9]": {"tested_on": "Rattus norvegicus", "assay": "Evaluated for number of rats ovulating in an in vivo anti-ovulatory assay at dose (25 microg); 5/6", "type": "functional, organism-based"}, "Rattus norvegicus [10]": {"tested_on": "Rattus norvegicus", "assay": "Evaluated for number of rats ovulating in an in vivo anti-ovulatory assay at dose (100 microg); 6/11", "type": "functional, organism-based"}, "Rattus norvegicus [11]": {"tested_on": "Rattus norvegicus", "assay": "Evaluated for number of rats ovulating in an in vivo anti-ovulatory assay at dose(100 microg); 0/5", "type": "functional, organism-based"}, "Rattus norvegicus [12]": {"tested_on": "Rattus norvegicus", "assay": "Evaluated for number of rats ovulating in an in vivo anti-ovulatory assay at dose(50 microg); 1/4", "type": "functional, organism-based"}, "[13]": {"target": "T1, Gonadotropin-releasing hormone receptor (Rattus norvegicus, UniProt P30969)", "T1 sequence (P30969 whole entry)": "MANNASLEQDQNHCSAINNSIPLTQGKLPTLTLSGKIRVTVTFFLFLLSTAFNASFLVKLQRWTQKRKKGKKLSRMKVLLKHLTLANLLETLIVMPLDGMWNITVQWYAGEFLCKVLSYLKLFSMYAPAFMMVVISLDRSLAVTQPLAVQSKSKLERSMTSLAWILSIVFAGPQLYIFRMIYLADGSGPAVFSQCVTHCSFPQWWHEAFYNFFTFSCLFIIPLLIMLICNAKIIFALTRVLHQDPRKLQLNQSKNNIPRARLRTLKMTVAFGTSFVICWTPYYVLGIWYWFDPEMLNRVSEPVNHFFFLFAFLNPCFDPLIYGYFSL", "assay": "Competitive radioligand binding assay for rat Gonadotropin-releasing hormone receptor cells stably transfected in human HEK293", "summary_of_the_method": "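Membranes from HEK-293 cells stably expressing rat GnRH receptor (5% sucrose homogenate; nuclei removed at 3000g, membranes pelleted at 20000g, 4 °C), 7 µg protein in 10 mM Hepes pH 7.5, 150 mM NaCl, 0.1% BSA. Competitor at varying concentrations vs des-Gly10-[125I-Tyr5,DAla6,NMeLeu7,Pro9-NHEt]GnRH (~100 000 cpm), 90 min; PEI-coated GF/C filtration, PBS wash, γ counting. Ki by nonlinear least-squares fit; ≥3 independent experiments, mean ± SEM.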"}, "Rattus norvegicus [14]": {"tested_on": "Rattus norvegicus", "assay": "Evaluated for number of rats ovulating in an in vivo anti-ovulatory assay at dose (1000 microg); 3/8", "type": "functional, organism-based"}, "Rattus norvegicus [15]": {"tested_on": "Rattus norvegicus", "assay": "Evaluated for number of rats ovulating in an in vivo anti-ovulatory assay at dose (100 microg); 2/9", "type": "functional, organism-based"}, "Rattus norvegicus [16]": {"tested_on": "Rattus norvegicus", "assay": "Evaluated for number of rats ovulating in an in vivo anti-ovulatory assay at dose (250 microg); 0/6", "type": "functional, organism-based"}},
  "note": "The source made the active and inactive calls. The rule behind the calls is not given here.",
  "data": [
    {"smiles": "CC(=O)N[C@H]1CC(=O)N[C@H](C(=O)N[C@@H](CO)C(=O)N[C@@H](Cc2ccc(O)cc2)C(=O)N[C@H](Cc2ccc3ccccc3c2)C(=O)N[C@H](CC(C)C)C(=O)N[C@@H](CCCN=C(N)N)C(=O)N2CCC[C@H]2C(=O)N[C@H](C)C(N)=O)CNC(=O)[C@@H](Cc2ccc(Cl)cc2)NC1=O", "values": [
      {"measurement": "Activity", "setting": "Rattus norvegicus [1]", "result": "inactive"}
    ]},
    {"smiles": "CC(=O)N[C@H]1CC(=O)N[C@H](C)C(=O)N[C@@H](C(=O)N[C@@H](CO)C(=O)N[C@@H](Cc2ccc(O)cc2)C(=O)N[C@H](Cc2ccc3ccccc3c2)C(=O)N[C@H](CC(C)C)C(=O)N[C@@H](CCCN=C(N)N)C(=O)N2CCC[C@H]2C(=O)N[C@H](C)C(N)=O)CCCNC(=O)[C@@H](Cc2ccc(Cl)cc2)NC1=O", "values": [
      {"measurement": "Activity", "setting": "Rattus norvegicus [2]", "result": "Weak activity"},
      {"measurement": "Activity", "setting": "Rattus norvegicus [3]", "result": "Weak activity"}
    ]},
    {"smiles": "CC(=O)N[C@H]1CC(=O)NCCC(=O)N[C@@H](C(=O)N[C@@H](CO)C(=O)N[C@@H](Cc2ccc(O)cc2)C(=O)N[C@H](Cc2ccc3ccccc3c2)C(=O)N[C@H](CC(C)C)C(=O)N[C@@H](CCCN=C(N)N)C(=O)N2CCC[C@H]2C(=O)N[C@H](C)C(N)=O)CNC(=O)[C@@H](Cc2ccc(Cl)cc2)NC1=O", "values": [
      {"measurement": "Activity", "setting": "Rattus norvegicus [4]", "result": "inactive"},
      {"measurement": "Activity", "setting": "Rattus norvegicus [5]", "result": "Active"}
    ]},
    {"smiles": "CC(=O)N[C@H]1CC(=O)N[C@@H](C)C(=O)N[C@@H](C(=O)N[C@@H](CO)C(=O)N[C@@H](Cc2ccc(O)cc2)C(=O)N[C@H](CCCN=C(N)N)C(=O)N[C@H](CC(C)C)C(=O)N[C@@H](CCCN=C(N)N)C(=O)N2CCC[C@H]2C(=O)N[C@H](C)C(N)=O)CCCNC(=O)[C@@H](Cc2ccc(Cl)cc2)NC1=O", "values": [
      {"measurement": "Activity", "setting": "Rattus norvegicus [6]", "result": "inactive"}
    ]},
    {"smiles": "CC(=O)N[C@H]1CC(=O)NCC(=O)N[C@@H](C(=O)N[C@@H](CO)C(=O)N[C@@H](Cc2ccc(O)cc2)C(=O)N[C@H](Cc2ccc3ccccc3c2)C(=O)N[C@H](CC(C)C)C(=O)N[C@@H](CCCN=C(N)N)C(=O)N2CCC[C@H]2C(=O)N[C@H](C)C(N)=O)CCCNC(=O)[C@@H](Cc2ccc(Cl)cc2)NC1=O", "values": [
      {"measurement": "Activity", "setting": "Rattus norvegicus [7]", "result": "Active"},
      {"measurement": "Activity", "setting": "Rattus norvegicus [8]", "result": "inactive"}
    ]},
    {"smiles": "CC(=O)N[C@H]1CC(=O)NCCCC(=O)N[C@@H](C(=O)N[C@@H](CO)C(=O)N[C@@H](Cc2ccc(O)cc2)C(=O)N[C@H](Cc2ccc3ccccc3c2)C(=O)N[C@H](CC(C)C)C(=O)N[C@@H](CCCN=C(N)N)C(=O)N2CCC[C@H]2C(=O)N[C@H](C)C(N)=O)CNC(=O)[C@@H](Cc2ccc(Cl)cc2)NC1=O", "values": [
      {"measurement": "Activity", "setting": "Rattus norvegicus [9]", "result": "inactive"},
      {"measurement": "Activity", "setting": "Rattus norvegicus [10]", "result": "Weak activity"}
    ]},
    {"smiles": "CC(=O)N[C@H]1CCC(=O)N[C@@H](C(=O)N[C@@H](CO)C(=O)N[C@@H](Cc2ccc(O)cc2)C(=O)N[C@H](Cc2ccc3ccccc3c2)C(=O)N[C@H](CC(C)C)C(=O)N[C@@H](CCCN=C(N)N)C(=O)N2CCC[C@H]2C(=O)N[C@H](C)C(N)=O)CCCCNC(=O)[C@@H](Cc2ccc(Cl)cc2)NC1=O", "values": [
      {"measurement": "Activity", "setting": "Rattus norvegicus [11]", "result": "Active"},
      {"measurement": "Activity", "setting": "Rattus norvegicus [12]", "result": "Active"}
    ]},
    {"smiles": "CC(=O)NC1CCCNC(=O)CCNC(=O)C[C@@H](C(=O)N[C@@H](CO)C(=O)N[C@@H](Cc2ccc(O)cc2)C(=O)N[C@H](Cc2ccc3ccccc3c2)C(=O)N[C@H](CC(C)C)C(=O)NC(CCCN=C(N)N)C(=O)N2CCC[C@H]2C(=O)N[C@H](C)C(N)=O)NC(=O)[C@@H](Cc2ccc(Cl)cc2)NC1=O", "note": "(stereo in doubt)", "values": [
      {"measurement": "Ki", "setting": "[13]", "result": 2.2, "unit": "nM"},
      {"measurement": "Activity", "setting": "Rattus norvegicus [14]", "result": "Weak activity"}
    ]},
    {"smiles": "CC(=O)N[C@H]1CC(=O)N[C@@H](C)C(=O)N[C@@H](C(=O)N[C@@H](CO)C(=O)N[C@@H](Cc2ccc(O)cc2)C(=O)N[C@H](Cc2ccc3ccccc3c2)C(=O)N[C@H](CC(C)C)C(=O)N[C@@H](CCCN=C(N)N)C(=O)N2CCC[C@H]2C(=O)N[C@H](C)C(N)=O)CCCNC(=O)[C@@H](Cc2ccc(Cl)cc2)NC1=O", "values": [
      {"measurement": "Activity", "setting": "Rattus norvegicus [15]", "result": "Weak activity"},
      {"measurement": "Activity", "setting": "Rattus norvegicus [16]", "result": "Active"}
    ]}
  ]
}
